Experimental data published in ChEMBL document CHEMBL3425433, “Discovery of bicyclic pyrazoles as class III histone deacetylase SIRT1 and SIRT2 inhibitors” (Bioorg Med Chem Lett, 2015).
The source made the active and inactive calls. No cut-off for these calls is given here.

Tests used:
[1] = target: T1, NAD-dependent protein deacetylase sirtuin-1 (Homo sapiens) (UniProt Q96EB6); assay: Inhibition of SIRT1-mediated endogenous p53 deacetylase activity in human Namalwa cells assessed as concentration required to […] to twice the basal level after 3 hrs by ELISA; assay type: cell-based
T1 sequence (whole entry): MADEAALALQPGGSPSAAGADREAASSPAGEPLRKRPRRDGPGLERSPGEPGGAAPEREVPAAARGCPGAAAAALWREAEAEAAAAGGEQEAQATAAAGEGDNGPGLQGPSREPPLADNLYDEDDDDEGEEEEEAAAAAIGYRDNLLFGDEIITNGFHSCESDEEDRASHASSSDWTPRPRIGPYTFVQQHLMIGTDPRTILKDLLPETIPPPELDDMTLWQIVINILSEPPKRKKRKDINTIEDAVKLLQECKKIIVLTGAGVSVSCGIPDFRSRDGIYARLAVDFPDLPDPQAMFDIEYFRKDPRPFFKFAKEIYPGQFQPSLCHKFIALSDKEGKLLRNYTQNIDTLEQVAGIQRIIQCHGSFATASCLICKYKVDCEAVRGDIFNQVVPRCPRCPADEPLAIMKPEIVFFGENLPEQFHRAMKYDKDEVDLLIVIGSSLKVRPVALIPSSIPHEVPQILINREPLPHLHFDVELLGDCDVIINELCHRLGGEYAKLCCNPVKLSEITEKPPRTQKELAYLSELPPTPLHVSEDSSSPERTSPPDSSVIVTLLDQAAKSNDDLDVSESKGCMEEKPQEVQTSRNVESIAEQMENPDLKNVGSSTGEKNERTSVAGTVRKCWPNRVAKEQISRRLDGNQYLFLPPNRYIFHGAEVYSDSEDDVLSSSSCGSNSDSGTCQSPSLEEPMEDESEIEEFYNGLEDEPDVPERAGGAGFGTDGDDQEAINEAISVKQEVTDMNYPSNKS
Outline: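 Namalwa cells, 50,000/well, were exposed 3 h at 37 °C, 5% CO2, to 0.005–50 µM final (0.95% DMSO). Lysates were ELISA-captured on anti-p53 (DO-1), probed overnight with anti-acetyl-Lys382-p53, then HRP conjugate and Amplex Red (15 min; ex 550/em 610 nm). IC2xB is the concentration doubling basal (lowest) fluorescence. Means of three experiments.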

[2] = Half life in rat; assay type: ADME, organism-based; settings: in vivo
Plasma = assay: Metabolic stability in mouse plasma; assay type: ADME, cell-free
[3] = Oral bioavailability in rat; assay type: ADME, organism-based; settings: in vivo
[4] = Clearance in rat; assay type: ADME, organism-based; settings: in vivo
[5] = target: T2, Protein deacetylase HDAC6 (Homo sapiens, UniProt Q9UBN7); assay: Inhibition of HDAC6 (unknown origin)
T2 sequence (Q9UBN7 whole entry): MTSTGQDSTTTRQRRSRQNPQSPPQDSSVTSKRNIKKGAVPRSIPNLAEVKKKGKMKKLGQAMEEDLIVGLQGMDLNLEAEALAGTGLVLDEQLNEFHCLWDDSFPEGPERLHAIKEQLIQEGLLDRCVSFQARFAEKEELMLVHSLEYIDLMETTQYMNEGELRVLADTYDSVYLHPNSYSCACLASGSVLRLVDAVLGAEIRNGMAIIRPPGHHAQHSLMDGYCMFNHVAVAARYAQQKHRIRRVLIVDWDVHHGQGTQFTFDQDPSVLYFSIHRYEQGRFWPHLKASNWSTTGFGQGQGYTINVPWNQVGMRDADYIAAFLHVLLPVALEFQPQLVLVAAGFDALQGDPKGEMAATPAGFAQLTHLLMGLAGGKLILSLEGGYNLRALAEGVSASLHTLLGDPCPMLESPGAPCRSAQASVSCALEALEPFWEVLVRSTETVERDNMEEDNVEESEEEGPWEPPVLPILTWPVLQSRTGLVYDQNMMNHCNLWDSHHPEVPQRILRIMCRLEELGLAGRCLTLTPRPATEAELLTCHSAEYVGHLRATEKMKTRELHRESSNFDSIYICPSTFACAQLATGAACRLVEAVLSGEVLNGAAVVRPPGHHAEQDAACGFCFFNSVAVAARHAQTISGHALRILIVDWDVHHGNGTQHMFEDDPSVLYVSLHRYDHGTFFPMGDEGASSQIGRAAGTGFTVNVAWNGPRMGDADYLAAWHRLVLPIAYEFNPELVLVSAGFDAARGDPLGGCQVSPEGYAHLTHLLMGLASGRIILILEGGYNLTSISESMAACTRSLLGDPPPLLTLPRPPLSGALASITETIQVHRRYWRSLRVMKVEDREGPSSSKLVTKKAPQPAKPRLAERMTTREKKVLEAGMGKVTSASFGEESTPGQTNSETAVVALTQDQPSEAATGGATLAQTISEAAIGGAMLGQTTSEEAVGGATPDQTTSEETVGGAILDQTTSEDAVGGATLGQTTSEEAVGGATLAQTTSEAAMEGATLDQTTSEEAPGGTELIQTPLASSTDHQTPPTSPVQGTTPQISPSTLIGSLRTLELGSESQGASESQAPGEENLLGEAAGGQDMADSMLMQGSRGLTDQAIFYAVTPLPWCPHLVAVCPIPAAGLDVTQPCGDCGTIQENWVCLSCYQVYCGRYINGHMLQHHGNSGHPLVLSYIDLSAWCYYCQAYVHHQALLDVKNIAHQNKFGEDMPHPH

[6] = target: Histone deacetylase 4 (Homo sapiens) (UniProt P56524); assay: Inhibition of HDAC4 (unknown origin) at 20 uM
Sequence of Histone deacetylase 4 (Homo sapiens) (P56524 whole entry): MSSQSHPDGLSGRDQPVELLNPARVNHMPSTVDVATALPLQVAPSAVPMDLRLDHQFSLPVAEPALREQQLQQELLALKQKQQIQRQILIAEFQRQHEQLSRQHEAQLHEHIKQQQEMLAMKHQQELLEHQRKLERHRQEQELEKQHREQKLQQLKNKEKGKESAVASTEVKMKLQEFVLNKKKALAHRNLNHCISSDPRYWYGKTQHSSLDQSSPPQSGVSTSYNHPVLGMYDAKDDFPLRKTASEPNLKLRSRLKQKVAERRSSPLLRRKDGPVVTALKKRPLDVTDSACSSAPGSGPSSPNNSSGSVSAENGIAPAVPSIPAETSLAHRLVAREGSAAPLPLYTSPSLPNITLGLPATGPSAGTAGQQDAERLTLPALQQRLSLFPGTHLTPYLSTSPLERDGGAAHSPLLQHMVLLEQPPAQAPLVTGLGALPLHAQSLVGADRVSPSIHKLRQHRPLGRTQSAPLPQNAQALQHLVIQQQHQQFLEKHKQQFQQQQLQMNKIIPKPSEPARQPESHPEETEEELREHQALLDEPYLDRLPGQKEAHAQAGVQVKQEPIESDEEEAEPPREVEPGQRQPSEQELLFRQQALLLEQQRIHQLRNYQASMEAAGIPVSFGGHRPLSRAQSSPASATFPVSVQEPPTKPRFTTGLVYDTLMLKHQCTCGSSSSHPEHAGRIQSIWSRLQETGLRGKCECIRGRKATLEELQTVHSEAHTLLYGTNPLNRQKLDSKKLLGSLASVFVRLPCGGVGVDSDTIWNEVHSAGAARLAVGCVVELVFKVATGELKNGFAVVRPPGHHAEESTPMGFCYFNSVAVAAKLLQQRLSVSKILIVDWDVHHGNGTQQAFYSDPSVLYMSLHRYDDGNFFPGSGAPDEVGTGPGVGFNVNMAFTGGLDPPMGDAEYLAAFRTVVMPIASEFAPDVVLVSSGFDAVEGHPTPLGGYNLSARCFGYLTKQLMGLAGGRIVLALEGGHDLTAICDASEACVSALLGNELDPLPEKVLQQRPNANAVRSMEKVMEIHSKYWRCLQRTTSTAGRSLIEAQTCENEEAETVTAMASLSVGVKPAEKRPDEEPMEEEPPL

SMILES | INH [1] [µM] | half-life [2] [h] | Stability (Plasma) | bioavailability [3] [%] | clearance [4] [mL/min/kg] | IC50 [5] [µM] | inhibition [6]
NC(=O)C1CCCc2c(-c3ccc(Br)cc3)n[nH]c21 (racemic) | 1.5 |  |  |  |  |  | 
NC(=O)C1CCCc2c(-c3nc4ccccc4s3)n[nH]c21 (racemic) | 0.9 |  |  |  |  |  | 
NC(=O)C1CCCCc2c(-c3ccc(Cl)cc3)n[nH]c21 (racemic) | 0.8 |  |  |  |  |  | 
NC(=O)C1CCCc2c(-c3ccc(Cl)cc3)n[nH]c21 (racemic) | 0.5 | 1.1 | Stable | 20 | 30 |  | 
CC1(C)Cc2c(-c3ccc(Cl)cc3)n[nH]c2C(C(N)=O)C1 (racemic) | 1.2 | 5.1 | Stable | 23 | 5 |  | 
NC(=O)C1CCCc2c(-c3ccc(Cl)c(Cl)c3)n[nH]c21 (racemic) | 1.2 |  |  |  |  | > 10 | inactive
